Reference: ChEMBL document CHEMBL5143719, “Cosolvent Sites-Based Discovery of Mycobacterium Tuberculosis Protein Kinase G Inhibitors” (J Med Chem, 2022)
Activity calls are given as the source filed them. No cut-off for these calls is given here.

Assays:
[1] = target: T1, Serine/threonine-protein kinase PknG (Mycobacterium tuberculosis, UniProt P9WI73); experiment: Binding affinity to full length Mycobacterium tuberculosis protein kinase G expressed in Escherichia coli BL21 assessed as dissociation constant at 21 degreeC by fluorescence spectroscopy based
[2] = system: Mycobacterium tuberculosis; experiment: Antimycobacterial activity against Mycobacterium tuberculosis H37Rv infected in human THP-1 cells assessed as reduction in intracellular survival at 1 to 10 uM measured after 24 to 48 hrs; format: functional, organism-based; details: dose 1-10 µM, time 24-48 hrs
In short: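 THP-1 monocytes were differentiated with 10 ng/mL PMA for 48 h and infected with Mtb H37Rv (MOI 10) for 2 h. Cells were washed and cultured without penicillin–streptomycin with compound at 1 and 10 μM for 24 and 48 h. Lysis was in 0.05% Triton X-100; serial dilutions were plated in quadruplicate on 7H10 OADC. CFU were counted after 3 weeks. Welch's ANOVA with Dunnett T3.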

[3] = target: T1, Serine/threonine-protein kinase PknG; experiment: Inhibition of full length Mycobacterium tuberculosis protein kinase G using His-tagged GarA as substrate in presence of [gamma32P] ATP measured after 12 to 24 hrs by radiometric kinase assay
[4] = target: Serine/threonine-protein kinase PknG (Mycobacterium tuberculosis) (UniProt P9WI73); experiment: Inhibition of full length Mycobacterium tuberculosis protein kinase G at 40 uM using GarA as substrate in presence of ATP relative to control
In short: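 End-point assay with full-length PknG 1 μM, GarA 25 μM and ATP 2 μM, in 25 mM Tris-HCl pH 7.4, 2 mM MnCl2 and 1–2% DMSO. Reactions ran 60 min at 37 °C, after which remaining ATP was read by Kinase-Glo Plus luminescence. Inhibition was referenced to no-compound (DMSO) and no-GarA controls. Duplicates.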

THP-1 = experiment: Cytotoxicity against human THP1 cells assessed as reduction in cell viability at 1 to 10 uM measured for 3 to 48 hrs by trypan blue assay; format: toxicity, cell-based; details: thp-1, 10 µM, dose lower 1 µM, time lower 3 hrs, dose upper 10 µM, time upper 48 hrs
In short: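 PMA-differentiated THP-1 macrophages were exposed to compound at 1 and 10 μM for 3, 5, 24 and 48 h. Viability was scored by trypan blue exclusion, in triplicate, as percent of untreated control cells.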

T1 sequence (P9WI73 whole entry): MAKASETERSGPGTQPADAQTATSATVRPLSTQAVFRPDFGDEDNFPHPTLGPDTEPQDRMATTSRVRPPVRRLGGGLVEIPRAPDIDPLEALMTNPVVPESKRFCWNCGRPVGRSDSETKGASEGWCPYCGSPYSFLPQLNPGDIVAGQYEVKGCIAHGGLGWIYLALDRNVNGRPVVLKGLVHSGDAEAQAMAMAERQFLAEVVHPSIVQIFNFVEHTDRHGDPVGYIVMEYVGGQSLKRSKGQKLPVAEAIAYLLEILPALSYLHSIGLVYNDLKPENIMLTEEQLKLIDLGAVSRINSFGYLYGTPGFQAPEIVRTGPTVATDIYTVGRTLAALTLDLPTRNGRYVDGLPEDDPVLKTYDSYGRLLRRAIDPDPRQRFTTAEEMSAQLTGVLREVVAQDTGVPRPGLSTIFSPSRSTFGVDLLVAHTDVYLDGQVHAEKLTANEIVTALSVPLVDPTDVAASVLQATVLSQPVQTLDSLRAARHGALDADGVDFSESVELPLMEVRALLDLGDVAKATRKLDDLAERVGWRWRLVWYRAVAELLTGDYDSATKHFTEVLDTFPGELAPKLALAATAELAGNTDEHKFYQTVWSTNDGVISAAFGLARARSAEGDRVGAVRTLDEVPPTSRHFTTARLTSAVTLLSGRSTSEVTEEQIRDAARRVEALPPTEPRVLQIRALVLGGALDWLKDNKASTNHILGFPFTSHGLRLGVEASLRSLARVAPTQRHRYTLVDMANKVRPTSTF
Sequence of Serine/threonine-protein kinase PknG (Mycobacterium tuberculosis) (P9WI73 whole entry): as above

NC(=O)c1c(N)c(C(=O)c2ccc(Br)cc2)n2ccccc12
Kd [1]: 1300 nM

CCN1CCCC1CNC(=O)Nc1sc2c(c1C(N)=O)CCCC2 (configuration not stated)
Activity [2]: Active

CCOc1ccc(C(=O)c2c(N)c(C(N)=O)c3ccccn23)cc1
Kd [1]: 13000 nM

NC(=O)c1c(NC(=O)NCC2CCCO2)sc2c1CCCC2 (configuration not stated)
Activity [2]: Active

NC(=O)c1c(NC(=O)C2CC2)sc2c1CCCC2
Activity [2]: Active
IC50 [3]: 900 nM

NC(=O)c1c(N)c(C(=O)c2ccccc2)n2ccccc12
Kd [1]: 1800 nM

CS(=O)(=O)Nc1ccc(-c2cc(-c3ccccc3)cc(C(N)=O)c2N)cc1
inhibition [4]: 50%

CC(C)c1ccc(C(=O)c2c(N)c(C(N)=O)c3ccccn23)cc1
Activity (THP-1): Non-Toxic
Activity [2]: Active

NC(=O)c1c(N)c(C(=O)c2ccc(F)cc2)n2ccccc12
Activity (THP-1): Non-Toxic
Activity [2]: Active
